Experimental data published in ChEMBL document CHEMBL1149909, “Aurocitrin and related polyketide metabolites from the wood-decay fungus Hypocrea sp. BCC 14122” (J Nat Prod, 2008).

Assays:
Plasmodium falciparum = test: Antimalarial activity against multidrug-resistant Plasmodium falciparum K1 by microculture radioisotope technique; type: functional, organism-based
KB = test: Cytotoxicity against human KB cells by colorimetric method; type: functional, cell-based
Outline: (§1)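 Colorimetric cytotoxicity read-out on four cell lines: KB (oral human epidermoid carcinoma), BC (human breast cancer), NCI-H187 (human small cell lung cancer) and Vero (African green monkey kidney […]). A reference compound was run alongside.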

[1] = Cytotoxicity against human BC cells by colorimetric method; type: functional, cell-based; outline: as §1
NCI-H187 = test: Cytotoxicity against human NCI-H187 cells by colorimetric method; type: functional, cell-based; outline: as §1
Vero = test: Cytotoxicity against african green monkey Vero cells by colorimetric method; type: cell-based; details: Chlorocebus sabaeus; outline: as §1

Row | SMILES | IC50 (Plasmodium falciparum) [nM] | IC50 (KB) [nM] | IC50 [1] [nM] | IC50 (NCI-H187) [nM] | IC50 (Vero) [nM]
1 | C[C@H]1[C@@H](O)O[C@@H]2O[C@@]3(C)CC[C@H]4[C@H](C)CC[C@@H]1[C@@]24OO3 [ARTENIMOL] | 4.5 | – | – | – | –
2 | Cc1c2ccncc2c(C)c2c1[nH]c1ccccc12 [ELLIPTECINE] | – | 2200 | 1200 | 2000 | 2100
